In ChEMBL document CHEMBL5614410, “Design, Synthesis, and Evaluation of p53Y220C Acetylation Targeting Chimeras (AceTACs)” (J Med Chem, 2024):
Active and inactive are the calls of the source. The calls are words filed in the database; no cut-off is given here.

Legend:
[1] = test system: CREB-binding protein/Histone acetyltransferase p300/Cellular tumor antigen p53 (Homo sapiens), P04637+Q09472+Q92793 [Y220C]; test: AceTAC activity at FLAG-tagged p53Y220C mutant (unknown origin) expressed in human NCI-H1299 cells expressing p300/CBP assessed as downregulation of SLC7A11 mRNA expression at 3 uM incubated for 24 hrs by RT-PCR analysis; format: cell-based
Procedure, shortened: (§1)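 NCI-H1299 p53Y220C cells were treated with DMSO or compound at 3 μM for 24 h. mRNA of p53-target genes was measured by RT-qPCR, normalised to GAPDH and expressed relative to DMSO control. Values are mean ± SD of three independent experiments.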

[2] = test system: CREB-binding protein/Histone acetyltransferase p300/Cellular tumor antigen p53 (Homo sapiens), P04637+Q09472+Q92793 [Y220C]; test: AceTAC activity at FLAG-tagged p53Y220C mutant (unknown origin) expressed in human NCI-H1299 cells expressing p300/CBP assessed as upregulation of GADD45A mRNA expression at 3 uM incubated for 24 hrs by RT-PCR analysis; format: cell-based; procedure, shortened: as §1
[3] = test system: CREB-binding protein/Histone acetyltransferase p300/Cellular tumor antigen p53 (Homo sapiens), P04637+Q09472+Q92793 [Y220C]; test: AceTAC activity at FLAG-tagged p53Y220C mutant (unknown origin) expressed in human NCI-H1299 cells expressing p300/CBP and transfected with control siRNA assessed as increase in p53 acetylation at lysine 382 residue at 1 to 10 uM incubated for 24 hrs by western blot analysis; format: cell-based; conditions: dose 1-10 µM
Procedure, shortened: (§2)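 NCI-H1299 cells stably expressing p53Y220C were given control or p300 siRNA, then treated at 0, 1 or 10 μM for 24 h. Lysates were Western blotted for p53 and p53K382ac. The acetylation level was normalised to vinculin and quantified from two independent experiments.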

[4] = test system: NCI-H1299; test: Antiproliferative activity against human NCI-H1299 cells expressing p53Y220C mutant assessed as reduction in cell viability incubated for 3 days by WST-8 assay; format: functional
Procedure, shortened: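 NCI-H1299 p53Y220C cells were exposed to compound over a concentration range for 72 h, in some runs after 72 h of control or p300 siRNA, before the viability read-out. Values are mean ± SD of three independent experiments.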

[5] = test system: CREB-binding protein/Histone acetyltransferase p300/Cellular tumor antigen p53 (Homo sapiens), P04637+Q09472+Q92793 [Y220C]; test: AceTAC activity at FLAG-tagged p53Y220C mutant (unknown origin) expressed in human NCI-H1299 cells expressing p300/CBP assessed as BAX mRNA expression at 3 uM incubated for 24 hrs by RT-PCR analysis; format: cell-based; procedure, shortened: as §1
[6] = test system: CREB-binding protein/Histone acetyltransferase p300/Cellular tumor antigen p53 (Homo sapiens), P04637+Q09472+Q92793 [Y220C]; test: (§3) AceTAC activity at FLAG-tagged p53Y220C mutant (unknown origin) expressed in human NCI-H1299 cells expressing p300/CBP assessed as increase in p53 acetylation at lysine 382 residue incubated for 24 hrs by western blot analysis; format: cell-based
Procedure, shortened: (§4)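 NCI-H1299 (p53Y220C) cells were treated at 0.1–10 μM (0.1, 0.3, 1, 3 or 10 μM) for 24 h. Lysates were Western blotted for p53 and p53K382ac, with vinculin as loading control. p53K382ac was normalised to total p53Y220C and quantified from two or three independent experiments.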

[7] = biological target: CREB-binding protein/Histone acetyltransferase p300/Cellular tumor antigen p53 (Homo sapiens, UniProt P04637+Q09472+Q92793, Y220C); test: as §3; format: cell-based; procedure, shortened: as §4
[8] = test system: CREB-binding protein/Histone acetyltransferase p300/Cellular tumor antigen p53 (Homo sapiens), P04637+Q09472+Q92793 [Y220C]; test: as §3, with “at 10 uM pretreated” for “incubated”, “2 hrs with p53Y220C mutant binder, PK9328 followed by incubation with compound for 18” for “24”; format: cell-based
[9] = test system: U2OS; test: Cytotoxicity against human U2OS cells harboring wild type p53 assessed as inhibition of cell growth incubated for 72 hrs by WST-8 assay; format: toxicity, cell-based
Procedure, shortened: (§5)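 U2OS (WT p53) or normal prostate PNT2 cells were treated for 72 h at the indicated concentrations. Viability is mean ± SD of technical triplicates from two biological experiments.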

[10] = test system: CREB-binding protein/Histone acetyltransferase p300/Cellular tumor antigen p53 (Homo sapiens), P04637+Q09472+Q92793 [Y220C]; test: AceTAC activity at FLAG-tagged p53Y220C mutant (unknown origin) expressed in human NCI-H1299 cells expressing p300/CBP and transfected with p300 siRNA assessed as increase in p53 acetylation at lysine 382 residue at 1 to 10 uM incubated for 24 hrs by western blot analysis; format: cell-based; conditions: dose 1-10 µM; procedure, shortened: as §2
[11] = Cytotoxicity against human PNT2 cells assessed as inhibition of cell growth at 10 uM incubated for 72 hrs by WST-8 assay; format: toxicity, cell-based; procedure, shortened: as §5
[12] = test system: CREB-binding protein/Histone acetyltransferase p300/Cellular tumor antigen p53 (Homo sapiens), P04637+Q09472+Q92793 [Y220C]; test: AceTAC activity at FLAG-tagged p53Y220C mutant (unknown origin) expressed in human NCI-H1299 cells expressing p300/CBP assessed as increase in p53 acetylation at lysine 382 residue at 10 uM incubated for 24 hrs by western blot analysis relative to control; format: cell-based; procedure, shortened: as §4
[13] = test system: NCI-H1299; test: Antiproliferative activity against p53-null human NCI-H1299 cells assessed as reduction in cell viability at 0.47 to 15 uM incubated for 3 days by WST-8 assay; format: functional, cell-based; conditions: dose 0.47-15 µM, time 3.0 day
Procedure, shortened: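 p53-null NCI-H1299 cells were exposed to compound across the concentration series for 72 h before the viability read-out. Data are mean ± SD from three independent experiments.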

[14] = Plasma concentration in Swiss albino mouse at 50 mg/kg, ip measured after 8 hrs by LC-MS/MS analysis; format: ADME, organism-based
Procedure, shortened: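 Swiss albino mice received a single 50 mg/kg intraperitoneal injection. Plasma levels were followed over 8 h. Each point is the mean ± SEM of three mice.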

[15] = test system: CREB-binding protein/Histone acetyltransferase p300/Cellular tumor antigen p53 (Homo sapiens), P04637+Q09472+Q92793 [Y220C]; test: AceTAC activity at FLAG-tagged p53Y220C mutant (unknown origin) expressed in human NCI-H1299 cells expressing p300/CBP assessed as upregulation of p21 mRNA expression at 3 uM incubated for 24 hrs by RT-qPCR analysis; format: cell-based; procedure, shortened: as §1
[16] = test system: NCI-H1299; test: Antiproliferative activity against human NCI-H1299 cells expressing p53Y220C mutant and transfected with p300 siRNA assessed as reduction in cell viability at 0.47 to 15 uM incubated for 3 days by WST-8 assay; format: functional, cell-based; conditions: dose 0.47-15 µM, time 3.0 day
Procedure, shortened: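 NCI-H1299 p53Y220C cells were first transfected with p300 siRNA for 72 h, then exposed to compound across the concentration series for 72 h. Viability is mean ± SD from three independent experiments.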

[17] = Toxicity in Swiss albino mouse assessed as tolerability at 50 mg/kg, ip measured for 8 hrs; format: organism-based; conditions: in vivo
[18] = test system: CREB-binding protein/Histone acetyltransferase p300/Cellular tumor antigen p53 (Homo sapiens), P04637+Q09472+Q92793 [Y220C]; test: Induction of interaction between FLAG-tagged p53Y220C mutant (unknown origin) and p300/CBP expressed in human NCI-H1299 cells at 10 uM pretreated for 2 hrs with p300/CBP bromodomain binder, 4-(2-(5-(3,5-dimethylisoxazol-4-yl)-2-(3-fluoro-4-methoxyphenethyl)-1H-benzo[d]imidazol-1-yl)ethyl)morpholine followed by incubation with compound for 18 hrs by co-immunoprecipitation analysis; format: cell-based
Procedure, shortened: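 NCI-H1299 (p53Y220C) cells were pretreated for 2 h with a 10 μM p53Y220C binder or a 10 μM p300 binder, then given compound at 3 μM for 18 h. p53-FLAG pull-down was followed by Western blot analysis.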

[19] = test system: CREB-binding protein/Histone acetyltransferase p300/Cellular tumor antigen p53 (Homo sapiens), P04637+Q09472+Q92793 [Y220C]; test: AceTAC activity at FLAG-tagged p53Y220C mutant (unknown origin) expressed in human NCI-H1299 cells expressing p300/CBP assessed as increase in p53 acetylation at lysine 382 residue at 3 uM incubated for 24 hrs by western blot analysis; format: cell-based; procedure, shortened: as §4
[20] = test system: BXPC-3; test: Antiproliferative activity against human BXPC-3 cells harboring p53Y220C mutant assessed as inhibition of cell growth incubated for 72 hrs by WST-8 assay; format: functional
Procedure, shortened: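 BxPC3 or NUGC-3 cells were treated with DMSO or compound over a concentration range for 72 h before the viability read-out. Values are mean ± SD of technical triplicates from three biological experiments.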

## CCn1c2ccc(CNCCOCCOCCOCCC(=O)NCCOc3ccc(CCc4nc5cc(-c6c(C)noc6C)ccc5n4CCN4CCOCC4)cc3F)cc2c2ccc(-c3cc(C)cs3)cc21
[1]
  Activity: Active
[2]
  Activity: Active
[3]
  Activity: Active
[4]; NCI-H1299, 72 h, time 3 day
  GI50: 3000 nM
[4]; time 3.0 day
  Activity: Dose-Dependent Effect
[5]
  Activity: inactive
[6]
  Activity: Dose-Dependent Effect
[7]
  EC50: 1520 nM
[8]
  Activity: inactive
[9]
  GI50: > 10000 nM
[10]
  Activity: inactive
[11]
  inhibition at 72 h, 10 µM: ~30%
[12]
  Activity: 235%
[13]
  Activity: inactive
[14]
  concentration at 8 h: > 400 nM
[15]
  Activity: Active
[16]
  Activity: inactive
[17]
  Activity: Non-Toxic
[18]
  Activity: inactive
[19]
  Activity: Active
[20]
  GI50: 2160 nM
